Measured values reported in ChEMBL document CHEMBL1140447, “Synthesis and antimuscarinic properties of quinuclidin-3-yl 1,2,3,4-tetrahydroisoquinoline-2-carboxylate derivatives as novel muscarinic receptor antagonists” (J Med Chem, 2005).
“And” between values parts separate entries of the source, which are not always exact repeats. Equal values may be shown once.

Key:
[1] = biological target: T1, Muscarinic acetylcholine receptor M2 (Rattus norvegicus, UniProt P10980); experiment: Binding affinity for rat heart muscarinic acetylcholine receptor M2 using [3H]quinuclidinyl benzilate
T1 sequence (P10980 whole entry): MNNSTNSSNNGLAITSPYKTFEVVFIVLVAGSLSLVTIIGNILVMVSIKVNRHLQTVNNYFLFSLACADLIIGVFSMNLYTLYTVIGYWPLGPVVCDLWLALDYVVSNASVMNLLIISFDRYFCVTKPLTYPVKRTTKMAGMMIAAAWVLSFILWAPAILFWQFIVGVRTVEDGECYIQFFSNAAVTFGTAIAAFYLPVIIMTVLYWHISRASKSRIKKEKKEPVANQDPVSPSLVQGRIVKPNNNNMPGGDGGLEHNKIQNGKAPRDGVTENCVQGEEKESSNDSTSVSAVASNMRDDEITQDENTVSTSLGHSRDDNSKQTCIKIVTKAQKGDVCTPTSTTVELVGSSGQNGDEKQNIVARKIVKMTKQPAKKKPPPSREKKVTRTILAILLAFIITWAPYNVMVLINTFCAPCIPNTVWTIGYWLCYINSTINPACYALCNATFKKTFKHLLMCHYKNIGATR

Rattus norvegicus [2] = experiment: Intravenous dose required to inhibit oxotremorine induced salivary secretion in urethane ([…] i.p.) anesthetized male wistar rats; format: functional; conditions: for ED50: Rattus norvegicus, read-out: ID50 (the source's name)
Rattus norvegicus [3] = experiment: Intravenous dose required to inhibit rhythmic contraction of urinary bladder in urethane (1.0 g/kg s.c.) anesthetized female wistar rats; format: functional
Method in brief: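 Each rat received escalating intravenous doses, giving a dose–response curve per animal. The fall in intravesical pressure was read 5–10 min after each dose. ED30 is the dose that cut peak intravesical pressure by 30%. Values are means ± SEM.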

Rattus norvegicus [4] = experiment: M2 antagonism measured as effect (i.v.) on oxotremorine induced bradycardia in pithed rats; format: functional
Method in brief: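 Bradycardia was evoked in pithed rats by an iv oxotremorine dose–response challenge, with compounds given 15 min beforehand. DR10 is the compound dose that shifts the oxotremorine curve 10-fold to the right. Values are reported with 95% confidence limits.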

Rattus norvegicus [5] = experiment: M1 antagonism measured as effect (i.v.) on McN-A343 induced pressor response in pithed rats; format: functional; conditions: iv, read-out: ID50 (the source's name)
Method in brief: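 Compounds were given iv 15 min before McN-A343 (3 μmol/kg iv) in pithed rats, with the pressor response recorded.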

Rattus norvegicus [6] = organism: Rattus norvegicus; experiment: Selectivity index calculated as ID50/ED30
[7] = Rattus norvegicus, read-out: ED30

Row | SMILES | Ki [1] | ED50 (Rattus norvegicus [2]) [mg/kg] | ED30 (Rattus norvegicus [3]; [7]) [mg/kg] | further results
1 | O=C(NC(c1ccccc1)c1ccccc1)OC1CN2CCC1CC2 (configuration not stated) | 0.0068 µM |  |  | 
2 | O=C(O[C@H]1CN2CCC1CC2)N1Cc2ccccc2C(c2ccccc2)C1 (some centres not stated) | > 1 µM |  |  | 
3 | O=C(O[C@H]1CN2CCC1CC2)N1CCc2ccccc2C1c1ccsc1 (single isomer, unassigned; 12b) | 0.11 µM | 1.3 | 0.24 | 
4 | O=C(O[C@H]1CN2CCC1CC2)N1CCc2ccccc2C1C1CCCCC1 (some centres not stated) | 0.022 µM and 0.039 µM |  |  | 
5 | O=C(O[C@H]1CN2CCC1CC2)N1CCc2ccccc2C1c1ccsc1 (single isomer, unassigned; 12a) | 0.015 µM | 0.11 | 0.016 | 
6 | CCN(CC)CC#CCOC(=O)C(O)(c1ccccc1)C1CCCCC1 (configuration not stated) [OXYBUTYNIN] |  | 0.17 | 0.2 | ID50 (Rattus norvegicus [2]): 0.17 mg/kg; ED30 (Rattus norvegicus [3]): 0.2 mg/kg; DR10 (Rattus norvegicus [4]): 1.6 mg/kg; ED50 (Rattus norvegicus [5]): 1.1 mg/kg
7 | O=C(O[C@@H]1CN2CCC1CC2)N1CCc2ccccc2[C@@H]1c1ccccc1 | 3.5 µM |  |  | 
8 | O=C(O[C@@H]1CN2CCC1CC2)N1CCc2ccccc2[C@H]1c1ccccc1 | 1.6 µM |  |  | 
9 | O=C(O[C@H]1CN2CCC1CC2)N1CC(O)c2ccccc2C1c1ccccc1 (some centres not stated) | 1.8 µM and 0.48 µM |  |  | 
10 | O=C(O[C@H]1CN2CCC1CC2)N1CCc2ccccc2C1c1cccs1 (some centres not stated) | 0.013 µM and 0.093 µM |  |  | 
11 | O=C(O[C@H]1CN2CCC1CC2)N1CCc2ccccc2[C@H]1c1ccccc1 | 0.0087 µM | 0.12 | 0.036 | 
12 | Cc1ccc(O)c([C@H](CCN(C(C)C)C(C)C)c2ccccc2)c1 [TOLTERODINE] |  | 0.26 | 0.06 | Selectivity index (Rattus norvegicus [6]): 4.3
13 | O=C(O[C@H]1CN2CCC1CC2)N1Cc2ccccc2C1c1ccccc1 (some centres not stated) | 0.44 µM |  |  | 
14 | NC(=O)C(c1ccccc1)(c1ccccc1)[C@@H]1CCN(CCc2ccc3c(c2)CCO3)C1 [DARIFENACIN] |  | 0.11 | 0.058 | Selectivity index (Rattus norvegicus [6]): 1.9
15 | O=C(O[C@H]1CN2CCC1CC2)N1CCc2ccccc2[C@@H]1c1ccccc1 [SOLIFENACIN] | 0.12 µM | 2.1 | 0.18 | DR10 (Rattus norvegicus [4]): 4.2 mg/kg; ED50 (Rattus norvegicus [5]): 2.8 mg/kg
16 | O=C(O[C@H]1CN2CCC1CC2)N1C[C@H](O)c2ccccc2[C@H]1c1ccccc1 | 1.7 µM |  |  | 
17 | O=C(O[C@H]1CN2CCC1CC2)N1CCc2ccccc2C1c1ccccc1 (some centres not stated) | 0.028 µM |  |  | 
18 | O=C(O[C@H]1CN2CCC1CC2)N1C[C@@H](O)c2ccccc2[C@@H]1c1ccccc1 | 0.85 µM |  |  | 
